{
  "source": "paper PMC7105014",
  "about": "(Journal of Functional Foods, 2011)",
  "key": {"[1]": {"molecular_target": "α-glucosidase", "details": "read-out: IC50 against α-glucosidase; ref Hakamata et al., 2006; cited from earlier work"}, "[2]": {"molecular_target": "HCV NS3/4A protease (Hepatitis C virus genotype 1a, UniProt P27958)", "sequence (P27958 1027-1657 limits assumed)": "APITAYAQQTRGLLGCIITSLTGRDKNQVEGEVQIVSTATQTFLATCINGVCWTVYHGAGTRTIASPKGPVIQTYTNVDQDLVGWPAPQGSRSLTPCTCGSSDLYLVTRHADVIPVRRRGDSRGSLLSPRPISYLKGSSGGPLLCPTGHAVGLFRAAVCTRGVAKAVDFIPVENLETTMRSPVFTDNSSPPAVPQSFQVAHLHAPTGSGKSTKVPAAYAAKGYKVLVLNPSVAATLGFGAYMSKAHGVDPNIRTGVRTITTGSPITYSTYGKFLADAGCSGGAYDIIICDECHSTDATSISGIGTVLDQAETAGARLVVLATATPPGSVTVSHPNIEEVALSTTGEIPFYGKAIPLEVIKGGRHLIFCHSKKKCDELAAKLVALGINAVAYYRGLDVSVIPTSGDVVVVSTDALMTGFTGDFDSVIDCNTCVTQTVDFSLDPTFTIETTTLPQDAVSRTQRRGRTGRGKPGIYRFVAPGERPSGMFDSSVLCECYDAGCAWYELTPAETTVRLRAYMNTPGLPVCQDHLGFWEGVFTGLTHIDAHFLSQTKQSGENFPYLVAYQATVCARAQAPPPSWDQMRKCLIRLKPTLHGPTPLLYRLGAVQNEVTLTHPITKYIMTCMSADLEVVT", "sequence (P27958 1658-1711 partner limits assumed)": "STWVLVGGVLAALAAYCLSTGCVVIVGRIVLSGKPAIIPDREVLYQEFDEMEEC", "test": "HCV NS3/4A protease inhibition", "assay_type": "biochemical", "how_it_was_run": "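Test compound in DMSO was mixed with HCV NS3/4A protease solution (0.5 μg/ml; SensoLyte 520 kit). The reaction was started with substrate diluted 100× from a DMSO stock. After 30 min at room temperature, fluorescence was read (ex 485/em 535 nm) and corrected with a substrate blank. % inhibition was taken against a compound-free control. IC50 came from concentration–inhibition curves, with embelin as reference inhibitor.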"}},
  "data": [
    {"smiles": "Oc1cc(O)c2c(c1)O[C@H](c1ccc(O)c(O)c1)[C@@H](O)C2", "note": "[(+)-catechin]", "values": [
      {"measurement": "IC50", "setting": "[1]", "result": "> 500", "unit": "µM"}
    ]},
    {"smiles": "CCCCCCCCCCCC1=C(O)C(=O)C=C(O)C1=O", "note": "[Embelin, embelin]", "values": [
      {"measurement": "IC50", "setting": "[2]", "result": 10.2, "unit": "µM"}
    ]}
  ]
}
